Data taken from ChEMBL document CHEMBL4689842, “EUbOPEN Chemogenomics Library wave 1” (2021).
“And” between values parts separate entries of the source, which are not always exact repeats. Equal values may be shown once.

System: HEK-293T
Test: Multiplex assay against HEK293T;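 as to Population Tubulin-Different-Phenotype (%): share of the cells with healthy nuclei that show this phenotype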
Type: toxicity, cell-based
Conditions: human, 10 µM, compound concentration 10 uM
In short: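 Live cells were stained at seeding with Hoechst33342, BioTracker Green Microtubule Cytoskeleton Dye, MitoTracker Red and Annexin V Alexa Fluor 680. Following compound addition, they were imaged on a CQ1 microscope at 37°C and 5% CO2 and gated by CellPathfinder machine learning into Hoechst high-intensity objects or normal cells, with normal cells split into healthy, pyknosed or fragmented nuclei and pyknosed cells into mitotic or apoptotic. Tubulin, mitochondrial-mass and membrane-permeability phenotypes are per cents of healthy-nucleus cells.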

## CCn1c(=O)c(-c2ccc(Cl)cc2Cl)cc2cnc(Nc3ccc(N4CCNCC4)c(F)c3)nc21
12 h, replicate 1
  Population Fragmented Nuclei (%): 32% and 25% and 19%
  Population Hoechst High Intensity Objects (%): 51% and 56% and 22%
  Population Membrane Permeable-Phenotype (%): 0% and 19% and 5%
  Population Normal (%): 48% and 43% and 77%
  Population Pyknosed Nuclei (%): 63% and 42% and 26%
  Population Tubulin-Different-Phenotype (%): 40% and 64% and 37%
12 h, replicate 2
  Population Tubulin-Different-Phenotype (%): 85% and 75% and 43%
24 h, replicate 1
  Population Fragmented Nuclei (%): 38% and 33% and 20%
  Population Normal (%): 40% and 41% and 81%
  Total Cell Count: 280 and 738 and 614
24 h, replicate 2
  Population Fragmented Nuclei (%): 16% and 32% and 12%
  Population Healthy Nuclei (%): 43% and 40% and 83%
  Population Normal (%): 39% and 33% and 93%
  Population Tubulin-Different-Phenotype (%): 75% and 91% and 46%
48 h, replicate 1
  Population Apoptotic (%): 75%
  Population Fragmented Nuclei (%): 46%
  Population Healthy Nuclei (%): 3%
  Population Hoechst High Intensity Objects (%): 56%
  Population Membrane Permeable-Phenotype (%): 0%
  Population Mitochondria Different-Phenotype (%): 25%
  Population Mitotic Cells (%): 24%
  Population Normal (%): 43%
  Population Pyknosed Nuclei (%): 50%
  Population Tubulin-Different-Phenotype (%): 0%
  Total Cell Count: 280
48 h, replicate 2
  Population Apoptotic (%): 100%
  Population Fragmented Nuclei (%): 32%
  Population Healthy Nuclei (%): 38%
  Population Hoechst High Intensity Objects (%): 63%
  Population Membrane Permeable-Phenotype (%): 7%
  Population Mitochondria Different-Phenotype (%): 92%
  Population Mitotic Cells (%): 0%
  Population Normal (%): 36%
  Population Pyknosed Nuclei (%): 28%
  Population Tubulin-Different-Phenotype (%): 82%
  Total Cell Count: 296
